From ChEMBL document CHEMBL1145421, “Discovery of novel antitumor antimitotic agents that also reverse tumor resistance” (J Med Chem, 2007)
Active and inactive are the calls of the source. No cut-off for these calls is given here.

Assays:
[1] = Cytotoxicity against human T24 cells after 48 hrs by SRB binding assay; type: cell-based; details: T-24, 48 h
MCF7 [2] = experiment: Cytotoxicity against human MCF7 cells after 48 hrs by SRB binding assay; type: functional, cell-based; details: MCF7, 48 h
In short: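 Drug-sensitive MCF-7 cells seeded at ~15% confluency and allowed 24 h recovery. Exposed 48 h to graded concentrations. Survival measured by SRB binding as % decrease versus ethanol-vehicle controls, mean of triplicate wells.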

[3] = Cytotoxicity against MRP1 overexpressing human MCF7/VP cells after 48 hrs by SRB binding assay; type: functional, cell-based
In short: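 MCF-7/VP (MRP1-expressing, Pgp-negative) cells seeded at ~15% confluency and allowed 24 h to attach. Exposed 48 h to graded concentrations without vincristine. Survival measured by SRB binding versus ethanol controls.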

[4] = Cytotoxicity against Pgp overexpressing human NCI/ADR cells after 48 hrs by SRB binding assay; type: functional, cell-based; details: NCI/ADR-RES
In short: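 NCI/ADR (Pgp-overexpressing) cells seeded at ~15% confluency and allowed 24 h to attach. Exposed 48 h to graded concentrations, as solubility allowed, without vinblastine. Survival measured by sulforhodamine B binding as % decrease in SRB binding versus ethanol-vehicle controls, mean of three wells per condition.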

[5] = Growth inhibition of Pgp deficient MCF7/VP cells expressing MRP1; type: functional, cell-based; details: Homo sapiens
In short: (§1)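 NCI/ADR (Pgp-overexpressing) or MCF-7/VP (MRP1-expressing, Pgp-negative) cells were seeded at about 15% confluency and allowed to attach for 24 h. They were then exposed for 48 h to varying compound concentrations, limited by solubility, without added vinca drug. Survival was read by sulforhodamine B binding against ethanol solvent controls. Each value is the mean of three equally treated wells.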

MCF7 [6] = experiment: Growth inhibition of Pgp deficient MCF7 cells expressing MRP1; type: functional, cell-based; details: Homo sapiens; in short: as §1
[7] = Growth inhibition of NCI/ADR cells expressing Pgp/MRP1; type: functional, cell-based; details: Homo sapiens, NCI/ADR-RES; in short: as §1
HL-60 [8] = experiment: Cell cycle arrest in HL60 cells assessed as accumulation in […] phase at 600 nM; type: functional, Homo sapiens
In short: (§2)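 HL-60 cells exposed 24 or 48 h to drug or ethanol vehicle. Nuclei prepared by detergent-trypsin method: citrate/sucrose/DMSO buffer, trypsin, then trypsin inhibitor plus RNase A, then propidium iodide with spermine, 30 min at 4 °C. Filtered, resuspended, DNA content measured by flow cytometry. Percentages given for G0/G1, S and G2/M. Mean ± SEM.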

HL-60 [9] = experiment: Cell cycle arrest in HL60 cells assessed as accumulation in G0/G1 phase at 600 nM; type: functional, Homo sapiens; in short: as §2
HL-60 [10] = experiment: Cell cycle arrest in HL60 cells assessed as accumulation in S phase at 600 nM; type: functional, Homo sapiens; in short: as §2
HL-60 [11] = experiment: Cell cycle arrest in HL60 cells assessed as accumulation in S phase at 80 nM; type: functional, Homo sapiens; in short: as §2
HL-60 [12] = experiment: Cell cycle arrest in HL60 cells assessed as accumulation in G0/G1 phase at 80 nM; type: functional, Homo sapiens; in short: as §2
A10 = experiment: Induction of microtubule loss in rat A10 cells at 5 uM after 24 hrs; type: functional, cell-based
HL-60 [13] = experiment: Cell cycle arrest in HL60 cells assessed as accumulation in […] phase at 80 nM; type: functional, Homo sapiens; in short: as §2

Cc1nc(N)nc2c1c(CCc1ccccc1)cn2Cc1ccccc1
IC50 [1]: 12700 nM
IC50 (MCF7 [2]): 10700 nM
IC50 [3]: 18300 nM
IC50 [4]: 18200 nM

CC[C@]1(O)C[C@H]2CN(CCc3c([nH]c4ccccc34)[C@@](C(=O)OC)(c3cc4c(cc3OC)N(C=O)[C@H]3[C@@](O)(C(=O)OC)[C@H](OC(C)=O)[C@]5(CC)C=CCN6CC[C@]43[C@@H]65)C2)C1 [VINCRISTINE]
IC50 [5]: 9.3 nM
IC50 (MCF7 [6]): 0.6 nM
IC50 [7]: 100 nM

COc1cc2c(c(OC)c1OC)-c1ccc(OC)c(=O)cc1[C@@H](NC(C)=O)CC2 [COLCHICINE]
Activity (HL-60 [8]): 11.9%
Activity (HL-60 [9]): 84.1%
Activity (HL-60 [10]): 4%

CC[C@]1(O)C[C@@H]2CN(CCc3c([nH]c4ccccc34)[C@@](C(=O)OC)(c3cc4c(cc3OC)N(C)[C@H]3[C@@](O)(C(=O)OC)[C@H](OC(C)=O)[C@]5(CC)C=CCN6CC[C@]43[C@@H]65)C2)C1 [VINBLASTINE]
IC50 [5]: 3 nM
Activity (HL-60 [11]): 6.6%
Activity (HL-60 [12]): 83.3%
IC50 (MCF7 [6]): 2.8 nM
Activity (A10): Active
IC50 [7]: > 375 nM
Activity (HL-60 [13]): 10.1%
